Compound activity as filed in PubChem BioAssay.
Diaphorase act: counter-screen for diaphorase-based assays: diaphorase activators and chemical reducers. Diaphorase/resazurin coupled assay, resorufin fluorescence, 16 min; stronger effect = higher value; 1 = vehicle wells, 0 = NADH-free wells. hit rate 0.005% among 190,000. activation factor at 20 µM. AID 1229;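 active means diaphorase activity raised at least twofold by the compound at 20 µM; inactive means activation factor below 2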
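Material: Purified diaphorase enzyme from Clostridium kluyveri | Buffer or medium: 50 mM HEPES pH 7.4 with 4.542 mM MgCl2, 0.005% Tween 20 | Times: 16 min enzyme reaction, ambient temperature | Signal: Red resorufin fluorescence at 544/590 nm excitation/emission | Measure: Increased resorufin signal from activators or reducing compounds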
HKDC1 inhibitor: inhibitors of human hexokinase HKDC1; Q2TB90; recombinant HKDC1, G6PDH/diaphorase resazurin coupled fluorescence; inhibition, % at 20 µM; hit rate 0.16% among 340,000; AID 493160;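 active means inhibition above about 35% when tested at 20 µM, limit read from the data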
Target sequence (Q2TB90 whole entry, looked up): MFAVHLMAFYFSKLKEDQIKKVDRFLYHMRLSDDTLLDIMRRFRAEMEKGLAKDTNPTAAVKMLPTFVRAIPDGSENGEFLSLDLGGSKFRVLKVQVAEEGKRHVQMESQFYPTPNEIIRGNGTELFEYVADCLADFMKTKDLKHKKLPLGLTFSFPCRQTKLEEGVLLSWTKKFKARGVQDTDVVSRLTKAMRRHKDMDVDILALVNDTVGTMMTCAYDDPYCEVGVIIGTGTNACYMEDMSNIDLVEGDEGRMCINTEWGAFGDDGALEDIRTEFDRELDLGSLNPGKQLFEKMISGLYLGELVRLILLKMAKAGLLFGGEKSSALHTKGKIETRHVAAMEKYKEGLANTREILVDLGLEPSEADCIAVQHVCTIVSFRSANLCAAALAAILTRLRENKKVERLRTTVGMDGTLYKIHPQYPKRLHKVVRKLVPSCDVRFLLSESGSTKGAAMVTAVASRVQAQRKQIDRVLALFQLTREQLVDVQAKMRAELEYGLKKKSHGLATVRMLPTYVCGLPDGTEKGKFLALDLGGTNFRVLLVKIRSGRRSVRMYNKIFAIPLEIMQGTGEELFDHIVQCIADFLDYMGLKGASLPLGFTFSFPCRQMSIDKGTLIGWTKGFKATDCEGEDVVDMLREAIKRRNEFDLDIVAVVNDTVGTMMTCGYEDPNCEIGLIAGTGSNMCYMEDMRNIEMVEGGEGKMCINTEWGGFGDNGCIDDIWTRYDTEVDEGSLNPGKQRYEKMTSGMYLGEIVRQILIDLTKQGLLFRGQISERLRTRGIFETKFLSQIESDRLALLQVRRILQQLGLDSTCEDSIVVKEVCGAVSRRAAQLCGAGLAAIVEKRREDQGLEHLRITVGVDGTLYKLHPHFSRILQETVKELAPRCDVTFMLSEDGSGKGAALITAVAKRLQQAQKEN
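Assay system: in-house recombinant HK5 (HKDC1) enzyme. Input: HKDC1 at 5 µg/mL. Medium: Tris pH 8.0 buffer with MgCl2, Tween-20, BSA, BME. Dosing: single 20 µM dose. Schedule: 90 min reaction incubation at room temperature, dark. Signal: resazurin-to-resorufin fluorescence via G6PDH and diaphorase coupling, 525/613 nm. Controls: DMSO-enzyme wells negative, buffer-substituted wells positive.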
PfG6PD inh: PfG6PD (Plasmodium falciparum) enzyme inhibition; PfGluPho enzyme, NADPH resazurin-diaphorase fluorescence; inhibition, % at 20 µM; hit rate 0.78% among 350,000; AID 504690;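 active means inhibition reaching at least a set limit at 20 µM in the primary screen, cut at about 59% in these data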
G6PDH counter: L. mesenteroides G6PDH inhibition counter-screen; Purified L. mesenteroides G6PDH, diaphorase/resazurin coupled fluorescence, 45 min; inhibition, % at 5 µM; hit rate 0.12% among 200,000; in the data active means inhibition above about 50%
Diaph inh CS: diaphorase inhibition or chemical oxidation counter-screen. hit rate 0.69% among 190,000. inhibition, % at 20 µM. diaphorase resazurin-to-resorufin fluorescence, NADH, 16 min; bacterial (C. kluyveri) enzyme, not human;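 active means primary screen inhibition at 20 µM above a set limit, cut at about 50% in these data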
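System: Bacterial diaphorase enzyme (C. kluyveri) | Incubation: 16-min room-temperature incubation before reading | Benchmarks: No-NADH positive control and DMSO neutral control | Measured by: Resorufin fluorescence 544/590 nm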
Numbers stand for hits; . = inactive; / = no result given. Compounds with a hit are over-represented: about 1.3% of the library has one in this group of screens.

SMILES | Diaphorase act | HKDC1 inhibitor | PfG6PD inh | G6PDH counter | Diaph inh CS
COc1ccc(OC)c(N)c1 | . | . | 62 | . | .
CCn1cc(C(=O)N[C@H](C(=O)NCCCO)C(C)C)c(=O)c2cc3c(cc21)OCO3 | / | . | . | / | /
O=S(=O)(Nc1ccccc1N1CCOCC1)c1ccc(F)c(Cl)c1 | / | . | . | / | /
C/C(CC(=O)NCc1ccc(F)cc1)=N\NC(N)=S | . | . | . | . | .
O=C(c1sc2cc(F)ccc2c1Cl)N1CCN(c2cccc(Cl)c2)CC1 | . | . | . | . | .
COc1cc(OC)cc(C(=O)NCc2cc(C)nc3ccccc23)c1 | . | . | . | . | 76
CCOc1cc(N2CCOCC2)c(OCC)cc1NC(=O)Cc1cccc2ccccc12 | . | . | 89 | . | .
N#CCC(=O)Nc1ccc(C(=O)OCC(=O)N2CCCC2=O)cc1 | / | . | . | / | /
Nc1nonc1-n1nnc(C(=O)N/N=C/c2cccnc2)c1-c1ccccc1 | / | . | . | / | /
Cc1cc(O)ccc1Nc1nc2ccccc2nc1Nc1ccc(O)cc1C | . | . | . | . | 59
Cc1cccc(C(=O)NC2C(=O)NNC2c2ccc(Cl)cc2)c1 (centres undefined) | . | . | . | . | 52
COc1ccc2cc(/C=C3\SC(=S)NC3=O)c(N3CCOCC3)nc2c1 | . | . | . | . | 58
CC1(CC(=O)N/N=C/c2cc([N+](=O)[O-])c(O)cc2O)OCCO1 | . | . | . | . | 60
CC(Sc1ccc2c(c1)OCCO2)C(=O)Nc1ncc(Cl)cc1Cl (centres undefined) | . | . | . | . | 64
Cc1ccc2[nH]c(=O)c(C(c3nnnn3CC3CCCO3)N3CCc4ccccc4C3)cc2c1 (centres undefined) | . | . | . | . | 63
Cc1ccccc1NC1=C/C(=N\S(=O)(=O)c2cccs2)c2ccccc2C1=O | . | 63 | 99 | 55 | .
Cc1cc(C(=O)N/N=C/c2cccc([N+](=O)[O-])c2O)n[nH]1 | . | . | . | . | 50
C=CCn1c(SCc2ccccc2C#N)nnc1-c1cc(Br)ccc1O | . | . | . | . | .
Cc1cc(C)cc(N(CC(=O)NC2CCCC2)C(=O)c2csnn2)c1 | / | . | . | / | /
Cc1c(C(=O)N/N=C/c2ccc(N(C)C)cc2)[nH]c2ccc(Cl)cc12 | . | . | . | . | .
Oc1ccc(N2CCN(c3ncnc4sc5c(c34)CCC5)CC2)cc1 | . | . | 62 | . | .
CCCCCOCC1CC(C/C(C)=N/NC(N)=O)(C(=O)OCC)C(=O)O1 (centres undefined) | / | . | . | / | /
O=C(NCc1ccccc1)/C(=C\c1ccc([N+](=O)[O-])cc1)NC(=O)c1ccco1 | / | . | . | / | /
COc1ccc(C(=O)NC(=S)NNC(=O)c2cnccn2)cc1 | . | . | . | . | 65
CCc1ccc2c(c1)c(N=NC1=NC(=O)CS1)c(O)n2C | . | . | . | . | 84
SMILES | Diaphorase act | HKDC1 inhibitor | PfG6PD inh | G6PDH counter | Diaph inh CS
Cc1cc(C)c(NC(=O)CSc2nncn2-c2cccnc2)c(C)c1 | . | . | . | . | .
CC(=O)Nc1ccc(S(=O)(=O)Nc2nc3ccccc3nc2N2CCCC2)cc1 | . | . | . | . | 50
CCOC(=O)c1c(C)oc2c1c1c(c3ccccc32)OCN(Cc2cccnc2)C1 | . | . | . | . | 53
OCCN1CCN(c2ncnc3sc4c(c23)CCCC4)CC1 | / | . | . | / | /
O=C(CCl)Nc1nc(-c2ccco2)c(-c2ccco2)s1 | . | . | . | . | 65
CCn1c(C)nc2cc(C(=O)NNC(=S)NC(=O)c3ccc(OC)cc3)ccc21 | . | . | . | . | 57
Nc1ccccc1Sc1nc2ccccc2[nH]1 | . | . | 62 | . | .
O=C(O)COc1ccccc1C(Nc1cccnc1)c1cc(Cl)c2cccnc2c1O (centres undefined) | . | . | . | . | 61
